What was measured:
[1] = Half life in rat at 10 mg/kg, po by LC-MS/MS method; type: ADME, organism-based; conditions: in vivo
[2] = Ratio of unbound plasma concentration in C57BL/6 mouse model of formalin-induced nociception behavior at 60 mg/kg, po to IC50 for mouse Nav1.7 by whole cell voltage clamp method
How it was run: (§1)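 The formalin arm received 2% formalin subcutaneously into the dorsal hind paw, and total phase II licking and lifting was scored. The pruritus arm was dosed 120 min before histamine (8.15mM, intradermal, nape of neck), and scratch bouts were counted over 0-30 min. Unbound plasma concentration was determined at each dose.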

Plasma [3] = test: Plasma concentration in C57BL/6 mouse model of formalin-induced nociception behavior at 60 mg/kg, po; type: ADME, organism-based; conditions: in vivo
How it was run: (§2)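 Male C57BL/6 mice got 30, 60 or 100 mg/kg PO in 30% (w/v) hydroxypropyl β-cyclodextrin in water, pH 10.0 with KOH. Formalin (2%) was injected subcutaneously into the dorsal hind paw, and total phase II paw licking and lifting were scored. Morphine sulfate 3 mg/kg SC served as control. Unbound plasma concentration was divided by the mouse NaV1.7 IC50.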

[4] = Ratio of unbound plasma concentration in Sprague-Dawley rat model of formalin-induced nociception behavior at 100 mg/kg, po to IC50 for rat Nav1.7 by whole cell voltage clamp method
How it was run: (§3)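 Total phase II formalin-induced flinches were scored. Unbound plasma concentration was determined at each dose and related to the rat NaV1.7 IC50.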

Rattus norvegicus [5] = test: Analgesic activity in Sprague-Dawley rat model of formalin-induced nociception behavior assessed as reduction in formalin-evoked paw flinching at 30 mg/kg, po; type: functional
How it was run: (§4)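 Sprague Dawley rats got 10, 30 or 100 mg/kg PO in 30% (w/v) hydroxypropyl β-cyclodextrin, pH 10.0 with KOH. Total phase II formalin-induced flinches were counted. Morphine sulfate 2 mg/kg SC served as control. Unbound plasma levels were measured and compared with the rat NaV1.7 IC50.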

[6] = Oral bioavailability in rat at 10 mg/kg by LC-MS/MS method; type: ADME, organism-based; conditions: in vivo
[7] = AUC (infinity) in mouse at 30 mg/kg, po by LC-MS/MS method; type: ADME, organism-based; set-up: dose 30 mg/kg, time infinity, route oral; conditions: in vivo
[8] = Tmax in rat at 10 mg/kg, po by LC-MS/MS method; type: ADME, organism-based; conditions: in vivo
[9] = molecular target: Sodium channel protein type 9 subunit alpha (Rattus norvegicus, UniProt O08562); test: Inhibition of rat NaV1.7 by cell based whole cell voltage clamp method
How it was run: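 PatchXpress electrophysiology was run with a protocol giving about 20% channel inactivation. At least four concentrations at half-log spacing were applied one at a time, with washout, current recovery and holding voltage reset between each. Data were pooled from at least 10 cells, with 2–3 points per concentration, and fitted with a 4-parameter Hill curve to give one IC50.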

[10] = Clearance in pooled rat liver microsomes at 1 uM in presence of NADPH by LC-MS/MS method; type: ADME, microsome; conditions: read-out: CLH
Mus musculus [11] = test: Analgesic activity in C57BL/6 mouse model of formalin-induced nociception behavior assessed as reduction in formalin-evoked paw lifting/licking at 60 mg/kg, po; type: functional; how it was run: as §2
Rattus norvegicus [12] = test: Unbound clearance in rat at 0.5 mg/kg, iv by LC-MS/MS method; type: ADME, organism-based; conditions: in vivo
How it was run: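 Male rats given 0.5 mg/kg intravenously as a solution in DMSO. Unbound clearance was calculated as rat clearance divided by unbound fraction, with unbound fraction determined by equilibrium dialysis.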

Mus musculus [13] = test: Analgesic activity in C57BL/6 mouse model of formalin-induced nociception behavior assessed as reduction in formalin-evoked paw lifting/licking at 30 mg/kg, po; type: functional; how it was run: as §2
Mus musculus [14] = test: Analgesic activity in C57BL/6 mouse model of formalin-induced nociception behavior assessed as reduction in formalin-evoked paw lifting/licking at 30 to 100 mg/kg, po; type: functional, organism-based; how it was run: as §2
Plasma [15] = test: Plasma concentration in Sprague-Dawley rat model of formalin-induced nociception behavior at 10 mg/kg, po; type: ADME, organism-based; conditions: in vivo; how it was run: as §4
[16] = molecular target: Sodium channel protein type 5 subunit alpha (Homo sapiens, UniProt Q14524); test: Inhibition of human NaV1.5 expressed in […] cells at holding potential of -125 mV with test potentials to -10 mV by whole cell voltage clamp method; type: cell-based
Plasma [17] = test: Plasma concentration in C57BL/6 mouse model of formalin-induced nociception behavior at 30 mg/kg, po; type: ADME, organism-based; conditions: in vivo; how it was run: as §2
[18] = Ratio of unbound plasma concentration in Sprague-Dawley rat model of formalin-induced nociception behavior at 30 mg/kg, po to IC50 for rat Nav1.7 by whole cell voltage clamp method; how it was run: as §3
[19] = Unbound fraction in rat plasma at 5 uM by ultracentrifugation and LC-MS/MS method; type: ADME, cell-free
Plasma [20] = test: Unbound plasma concentration in C57BL/6 mouse model of formalin-induced nociception behavior at 60 mg/kg, po; type: ADME, organism-based; conditions: in vivo; how it was run: as §1
Plasma [21] = test: Unbound plasma concentration in C57BL/6 mouse model of histamine-induced pruritus at 30 mg/kg, po; type: ADME, organism-based; conditions: in vivo; how it was run: as §1
Plasma [22] = test: Plasma concentration in C57BL/6 mouse model of formalin-induced nociception behavior at 100 mg/kg, po; type: ADME, organism-based; conditions: in vivo; how it was run: as §2
[23] = molecular target: Sodium channel protein type 10 subunit alpha (Rattus norvegicus, UniProt Q62968); test: Inhibition of NaV1.8 in rat DRG neurons assessed as reduction in tetrodotoxin-resistant sodium channel currents at holding potential of -140 mV by manual patch clamp electrophysiology assay
Plasma [24] = test: Plasma concentration in C57BL/6 mouse model of histamine-induced pruritus at 30 mg/kg, po; type: ADME, organism-based; conditions: in vivo
How it was run: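 Male C57BL/6 mice got 30, 60 or 100 mg/kg PO in 30% hydroxypropyl β-cyclodextrin, pH 10.0, 120 min before the test. Histamine (8.15mM) was given intradermally to the nape of the neck just before testing, and scratch bouts were counted over 0–30 min. Diphenhydramine 30 mg/kg PO in water, 90 min before, served as control. Unbound plasma concentrations were measured.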

[25] = Ratio of unbound plasma concentration in C57BL/6 mouse model of histamine-induced pruritus at 60 mg/kg, po to IC50 for mouse Nav1.7 by whole cell voltage clamp method; how it was run: as §1
[26] = Ratio of unbound plasma concentration in Sprague-Dawley rat model of formalin-induced nociception behavior at 10 mg/kg, po to IC50 for rat Nav1.7 by whole cell voltage clamp method; how it was run: as §3
[27] = molecular target: Sodium channel protein type 9 subunit alpha (Homo sapiens, UniProt Q15858); test: Displacement of (P)-1-(30-chloro-2-fluoro-5,50-dimethoxy-[1,10biphenyl]-4-yl)-N-(isoxazol-3-yl)-2-oxo-1,2-dihydroquinoline-6-sulfonamide[50-methoxy-C3H3] from human NaV1.7 expressed in HEK293 cell membranes incubated for 1 hr by beta counting method
How it was run: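 Human NaV1.7 radioligand displacement using the tritiated 5'-methoxy-labelled dihydroquinoline sulfonamide ligand, which binds the VSDIV pocket.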

[28] = Cmax in mouse at 30 mg/kg, po by LC-MS/MS method; type: ADME, organism-based; set-up: dose 30 mg/kg, route oral; conditions: in vivo
[29] = Ratio of unbound plasma concentration in C57BL/6 mouse model of histamine-induced pruritus at 30 mg/kg, po to IC50 for mouse Nav1.7 by whole cell voltage clamp method; how it was run: as §1
Rattus norvegicus [30] = test: Analgesic activity in Sprague-Dawley rat model of formalin-induced nociception behavior assessed as reduction in formalin-evoked paw flinching at 10 mg/kg, po; type: functional; how it was run: as §4

Sequence of Sodium channel protein type 9 subunit alpha (Rattus norvegicus, UniProt O08562) (O08562 whole entry): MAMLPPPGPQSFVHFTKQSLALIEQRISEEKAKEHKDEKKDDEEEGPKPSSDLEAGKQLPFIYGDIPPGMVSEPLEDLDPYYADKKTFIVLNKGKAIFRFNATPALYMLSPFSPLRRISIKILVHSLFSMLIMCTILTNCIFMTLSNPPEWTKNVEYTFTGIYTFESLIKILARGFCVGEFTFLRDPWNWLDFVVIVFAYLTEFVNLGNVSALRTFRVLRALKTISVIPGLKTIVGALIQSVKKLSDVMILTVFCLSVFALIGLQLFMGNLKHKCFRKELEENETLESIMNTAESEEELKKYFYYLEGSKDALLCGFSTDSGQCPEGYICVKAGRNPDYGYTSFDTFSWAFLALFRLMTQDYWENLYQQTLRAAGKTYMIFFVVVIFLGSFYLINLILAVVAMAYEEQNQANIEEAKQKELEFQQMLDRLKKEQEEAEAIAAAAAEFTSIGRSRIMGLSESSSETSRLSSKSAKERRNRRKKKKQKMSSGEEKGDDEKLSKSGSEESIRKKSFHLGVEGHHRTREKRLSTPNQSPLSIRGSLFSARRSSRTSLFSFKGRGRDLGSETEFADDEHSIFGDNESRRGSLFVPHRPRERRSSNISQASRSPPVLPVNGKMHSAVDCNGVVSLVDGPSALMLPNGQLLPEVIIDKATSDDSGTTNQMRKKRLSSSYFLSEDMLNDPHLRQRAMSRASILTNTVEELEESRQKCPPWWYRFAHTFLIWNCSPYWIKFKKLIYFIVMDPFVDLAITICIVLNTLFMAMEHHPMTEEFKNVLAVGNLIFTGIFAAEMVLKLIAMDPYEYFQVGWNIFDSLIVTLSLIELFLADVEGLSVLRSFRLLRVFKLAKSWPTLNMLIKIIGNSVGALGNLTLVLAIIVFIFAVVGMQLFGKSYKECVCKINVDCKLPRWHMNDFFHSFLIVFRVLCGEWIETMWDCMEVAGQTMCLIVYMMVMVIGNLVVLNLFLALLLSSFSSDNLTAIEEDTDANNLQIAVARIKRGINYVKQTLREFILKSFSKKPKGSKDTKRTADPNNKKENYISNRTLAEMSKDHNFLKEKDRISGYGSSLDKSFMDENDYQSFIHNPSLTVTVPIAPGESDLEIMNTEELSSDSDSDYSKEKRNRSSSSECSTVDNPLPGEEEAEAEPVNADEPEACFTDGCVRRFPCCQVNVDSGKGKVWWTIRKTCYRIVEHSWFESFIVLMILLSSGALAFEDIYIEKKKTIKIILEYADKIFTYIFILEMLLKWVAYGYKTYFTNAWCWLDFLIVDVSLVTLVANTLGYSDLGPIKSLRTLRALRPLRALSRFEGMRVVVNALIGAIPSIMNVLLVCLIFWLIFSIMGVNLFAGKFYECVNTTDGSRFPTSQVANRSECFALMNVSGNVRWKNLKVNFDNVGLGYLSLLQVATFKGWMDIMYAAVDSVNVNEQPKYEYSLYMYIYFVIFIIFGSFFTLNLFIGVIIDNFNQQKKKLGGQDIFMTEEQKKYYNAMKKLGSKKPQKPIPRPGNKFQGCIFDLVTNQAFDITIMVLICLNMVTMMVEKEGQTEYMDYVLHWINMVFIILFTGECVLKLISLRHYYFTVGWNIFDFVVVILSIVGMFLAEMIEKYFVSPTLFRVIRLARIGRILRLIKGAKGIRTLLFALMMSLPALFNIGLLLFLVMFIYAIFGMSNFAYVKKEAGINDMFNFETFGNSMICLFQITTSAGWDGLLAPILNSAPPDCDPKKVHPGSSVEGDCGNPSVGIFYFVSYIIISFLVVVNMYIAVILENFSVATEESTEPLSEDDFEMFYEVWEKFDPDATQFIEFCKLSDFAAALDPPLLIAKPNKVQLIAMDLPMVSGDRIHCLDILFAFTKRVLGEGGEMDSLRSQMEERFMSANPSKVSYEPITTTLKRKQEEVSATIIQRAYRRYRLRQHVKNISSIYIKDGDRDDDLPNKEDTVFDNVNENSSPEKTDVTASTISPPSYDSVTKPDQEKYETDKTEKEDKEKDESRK
Sequence of Sodium channel protein type 5 subunit alpha (Q14524 whole entry): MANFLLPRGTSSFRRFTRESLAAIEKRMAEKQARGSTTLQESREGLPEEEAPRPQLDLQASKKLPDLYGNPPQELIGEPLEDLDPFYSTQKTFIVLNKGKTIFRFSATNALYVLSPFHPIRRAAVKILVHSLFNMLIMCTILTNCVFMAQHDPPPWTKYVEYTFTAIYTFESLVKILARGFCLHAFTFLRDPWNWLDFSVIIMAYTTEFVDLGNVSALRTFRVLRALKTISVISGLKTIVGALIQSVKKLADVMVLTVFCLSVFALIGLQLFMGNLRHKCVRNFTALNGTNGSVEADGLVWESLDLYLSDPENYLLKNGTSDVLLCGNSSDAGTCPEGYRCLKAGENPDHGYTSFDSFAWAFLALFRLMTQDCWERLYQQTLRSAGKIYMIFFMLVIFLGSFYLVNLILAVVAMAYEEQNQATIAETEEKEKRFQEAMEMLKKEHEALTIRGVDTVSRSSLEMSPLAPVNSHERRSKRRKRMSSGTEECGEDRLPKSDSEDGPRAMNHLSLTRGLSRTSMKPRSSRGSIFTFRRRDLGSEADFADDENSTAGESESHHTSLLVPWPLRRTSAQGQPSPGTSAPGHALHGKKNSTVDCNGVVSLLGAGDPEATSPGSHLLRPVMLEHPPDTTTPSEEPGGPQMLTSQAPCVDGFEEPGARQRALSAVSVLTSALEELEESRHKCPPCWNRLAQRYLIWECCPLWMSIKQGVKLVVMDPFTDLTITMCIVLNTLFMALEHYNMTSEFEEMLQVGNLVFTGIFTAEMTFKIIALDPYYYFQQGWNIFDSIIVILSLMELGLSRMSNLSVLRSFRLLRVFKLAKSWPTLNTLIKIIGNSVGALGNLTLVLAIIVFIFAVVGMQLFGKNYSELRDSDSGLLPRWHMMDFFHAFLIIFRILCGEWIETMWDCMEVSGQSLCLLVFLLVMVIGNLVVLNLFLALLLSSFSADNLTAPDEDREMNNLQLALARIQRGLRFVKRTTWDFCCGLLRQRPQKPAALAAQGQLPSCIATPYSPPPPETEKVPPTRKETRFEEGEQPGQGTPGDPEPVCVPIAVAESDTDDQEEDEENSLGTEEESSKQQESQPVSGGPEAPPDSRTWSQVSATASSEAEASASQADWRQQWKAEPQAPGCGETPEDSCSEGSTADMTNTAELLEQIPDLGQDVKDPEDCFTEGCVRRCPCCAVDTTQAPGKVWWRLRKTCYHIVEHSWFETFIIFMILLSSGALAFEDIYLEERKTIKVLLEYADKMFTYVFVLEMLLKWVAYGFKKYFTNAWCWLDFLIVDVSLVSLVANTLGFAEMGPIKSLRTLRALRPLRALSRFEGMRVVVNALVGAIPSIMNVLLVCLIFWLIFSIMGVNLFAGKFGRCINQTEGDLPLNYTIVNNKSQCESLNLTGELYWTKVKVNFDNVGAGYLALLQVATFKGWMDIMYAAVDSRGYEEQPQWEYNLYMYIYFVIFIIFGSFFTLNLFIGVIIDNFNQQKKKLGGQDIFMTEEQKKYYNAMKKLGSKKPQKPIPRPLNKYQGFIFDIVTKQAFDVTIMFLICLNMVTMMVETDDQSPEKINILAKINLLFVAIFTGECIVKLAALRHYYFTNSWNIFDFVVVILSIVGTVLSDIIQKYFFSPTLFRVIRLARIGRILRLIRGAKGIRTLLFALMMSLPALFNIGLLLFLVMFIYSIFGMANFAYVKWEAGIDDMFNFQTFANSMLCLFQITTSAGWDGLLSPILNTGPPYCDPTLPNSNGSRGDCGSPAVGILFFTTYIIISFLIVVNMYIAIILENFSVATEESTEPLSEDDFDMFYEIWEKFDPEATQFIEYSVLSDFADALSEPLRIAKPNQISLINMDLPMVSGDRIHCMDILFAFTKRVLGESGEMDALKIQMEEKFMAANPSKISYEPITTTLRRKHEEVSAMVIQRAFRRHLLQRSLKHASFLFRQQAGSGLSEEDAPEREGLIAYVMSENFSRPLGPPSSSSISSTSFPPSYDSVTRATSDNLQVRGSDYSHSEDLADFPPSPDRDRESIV

SMILES: N#Cc1cc(C(F)(F)F)ccc1N1CCOc2cc(S(=O)(=O)Nc3nccs3)c(F)cc21
- half-life [1]: 9.8 h
- Ratio [2]: 10
- concentration (Plasma [3]): 100 µM
- Ratio [4]: 3.6
- MPE (Rattus norvegicus [5]): 39%
- bioavailability [6]: 57%
- AUC(0-inf) [7]: 790 µM·h
- Tmax [8]: 6.7 h
- IC50 [9]: 0.067 µM
- microsomal CLint at 1 µM [10]: < 14 µL/min/mg
- MPE (Mus musculus [11]): 45%
- CL free (Rattus norvegicus [12]): 39 L/h/kg
- MPE (Mus musculus [13]): 5%
- inhibition (Mus musculus [14]): Dose-dependent effect
- concentration (Plasma [15]): 1.7 µM
- IC50 [16]: 0.32 to 0.33 µM
- concentration (Plasma [17]): 51 µM
- Ratio [18]: 1.3
- fraction unbound at 5 µM [19]: 0.015
- Cp(f) (Plasma [20]): 0.62 µM
- Cp(f) (Plasma [21]): 0.37 µM
- concentration (Plasma [22]): 150 µM
- IC50 [23]: > 30 µM
- concentration (Plasma [24]): 61 µM
- Ratio [25]: 10
- Ratio [26]: 0.5
- IC50 [27]: 0.037 µM
- Cmax [28]: 58 µM
- Ratio [29]: 6
- MPE (Rattus norvegicus [30]): 17%

— ChEMBL document CHEMBL4052683, “The discovery of benzoxazine sulfonamide inhibitors of NaV1.7: Tools that bridge efficacy and target engagement” (Bioorg Med Chem Lett, 2017)
